Test results: ChEMBL document CHEMBL1131093, “ATP-Citrate lyase as a target for hypolipidemic intervention. 2. Synthesis and evaluation of (3R,5S)-omega-substituted-3-carboxy-3, 5-dihydroxyalkanoic acids and their gamma-lactone prodrugs as inhibitors of the enzyme in vitro and in vivo” (J Med Chem, 1998)

Tests used:
ATP-citrate synthase [1] = target: T1, ATP-citrate synthase (Homo sapiens, UniProt P53396); assay: Inhibitory activity against human recombinant ATP-Citrate Lyase (ACL) enzyme
T1 sequence (P53396 whole entry): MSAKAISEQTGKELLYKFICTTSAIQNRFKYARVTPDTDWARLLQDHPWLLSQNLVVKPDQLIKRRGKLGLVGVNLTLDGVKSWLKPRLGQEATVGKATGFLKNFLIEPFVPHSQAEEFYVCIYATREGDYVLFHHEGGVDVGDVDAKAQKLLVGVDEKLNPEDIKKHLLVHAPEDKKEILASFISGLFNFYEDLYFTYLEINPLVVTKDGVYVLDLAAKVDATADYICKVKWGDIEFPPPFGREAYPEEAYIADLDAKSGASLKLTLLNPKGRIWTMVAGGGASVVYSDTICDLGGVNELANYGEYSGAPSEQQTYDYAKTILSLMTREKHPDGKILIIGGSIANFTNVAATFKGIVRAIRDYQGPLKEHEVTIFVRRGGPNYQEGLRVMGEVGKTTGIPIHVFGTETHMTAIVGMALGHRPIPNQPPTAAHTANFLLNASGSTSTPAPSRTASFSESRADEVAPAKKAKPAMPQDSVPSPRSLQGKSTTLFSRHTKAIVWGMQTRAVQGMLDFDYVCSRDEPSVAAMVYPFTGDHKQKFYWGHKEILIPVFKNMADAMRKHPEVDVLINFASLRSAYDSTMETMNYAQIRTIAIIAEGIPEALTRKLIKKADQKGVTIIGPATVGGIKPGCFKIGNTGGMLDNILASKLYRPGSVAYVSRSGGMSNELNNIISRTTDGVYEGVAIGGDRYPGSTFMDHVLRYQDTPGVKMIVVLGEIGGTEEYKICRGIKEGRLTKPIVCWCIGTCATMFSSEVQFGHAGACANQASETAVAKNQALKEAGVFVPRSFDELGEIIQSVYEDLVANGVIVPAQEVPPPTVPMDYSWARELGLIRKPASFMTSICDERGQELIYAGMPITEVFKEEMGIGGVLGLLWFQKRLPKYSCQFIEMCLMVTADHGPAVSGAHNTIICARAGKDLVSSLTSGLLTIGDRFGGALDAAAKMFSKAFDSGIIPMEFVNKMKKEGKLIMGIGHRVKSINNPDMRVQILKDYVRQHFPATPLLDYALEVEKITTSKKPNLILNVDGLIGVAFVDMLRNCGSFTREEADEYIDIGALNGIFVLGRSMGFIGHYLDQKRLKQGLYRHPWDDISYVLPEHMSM
Outline: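 Human recombinant ATP-citrate lyase was used. Lactone intermediates were hydrolysed with aqueous NaOH to the hydroxy acid before being added to the enzyme buffer mix. Potency was reported as the reversible Ki.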

[2] = target: T2, ATP-citrate synthase (Homo sapiens) (UniProt P53396); assay: Inhibitory activity was tested against human recombinant ATP-Citrate Lyase (ACL) enzyme at 100 uM
T2 sequence (whole entry): T1 sequence (P53396 whole entry)

ATP-citrate synthase [3] = target: T3, ATP-citrate synthase (Rattus norvegicus, UniProt P16638); assay: Inhibitory activity was tested against ATP-Citrate Lyase (ACL) enzyme in rat
T3 sequence (P16638 whole entry): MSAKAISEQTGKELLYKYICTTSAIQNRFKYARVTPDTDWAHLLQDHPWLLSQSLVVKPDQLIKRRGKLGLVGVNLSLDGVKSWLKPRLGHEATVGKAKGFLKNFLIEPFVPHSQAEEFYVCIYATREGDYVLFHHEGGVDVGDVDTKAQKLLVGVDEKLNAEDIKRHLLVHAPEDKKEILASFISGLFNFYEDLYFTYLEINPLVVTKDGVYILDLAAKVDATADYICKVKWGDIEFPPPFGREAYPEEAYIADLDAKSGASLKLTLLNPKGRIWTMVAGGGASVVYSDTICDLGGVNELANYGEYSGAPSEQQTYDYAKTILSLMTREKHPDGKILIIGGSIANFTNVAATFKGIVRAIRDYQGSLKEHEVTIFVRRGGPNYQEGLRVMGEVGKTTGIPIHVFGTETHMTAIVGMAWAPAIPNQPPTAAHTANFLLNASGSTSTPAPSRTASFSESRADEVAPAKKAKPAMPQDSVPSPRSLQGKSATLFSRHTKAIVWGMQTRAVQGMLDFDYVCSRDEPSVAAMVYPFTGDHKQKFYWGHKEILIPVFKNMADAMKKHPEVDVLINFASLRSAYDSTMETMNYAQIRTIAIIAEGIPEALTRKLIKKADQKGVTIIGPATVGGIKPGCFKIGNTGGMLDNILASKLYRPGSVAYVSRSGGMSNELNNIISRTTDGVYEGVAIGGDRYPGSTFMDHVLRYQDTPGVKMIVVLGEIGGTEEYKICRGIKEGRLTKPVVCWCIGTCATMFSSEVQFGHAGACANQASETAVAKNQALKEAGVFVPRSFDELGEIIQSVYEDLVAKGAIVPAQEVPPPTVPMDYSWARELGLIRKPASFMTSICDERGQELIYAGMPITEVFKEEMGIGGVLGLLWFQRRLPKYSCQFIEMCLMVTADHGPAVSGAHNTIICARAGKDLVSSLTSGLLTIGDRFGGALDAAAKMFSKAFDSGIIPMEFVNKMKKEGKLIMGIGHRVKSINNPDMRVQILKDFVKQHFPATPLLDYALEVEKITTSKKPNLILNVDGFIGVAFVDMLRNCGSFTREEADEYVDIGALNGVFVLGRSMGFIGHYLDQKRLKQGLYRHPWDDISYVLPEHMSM

Rattus norvegicus [4] = assay: % Reduction of plasma triglyceride in the rat was measured at dose 37.5 mg/kg/d; format: functional
Outline: (§1)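 Male Sprague-Dawley rats were kept on a reverse 12 h light/12 h dark cycle with free access to RM1 powdered diet and water. Compound was given orally by gavage as two doses 24 h apart. Blood was drawn mid dark cycle, 4 h after the second dose, into EDTA. Plasma was separated at 1500g for 15 min. Triglyceride was measured enzymatically (GPO-PAP) and reported as % reduction from control.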

Rattus norvegicus [5] = assay: % Reduction of plasma triglyceride in the rat was measured at dose 75 mg/kg/d; format: functional; outline: as §1
ATP-citrate synthase [6] = target: T3, ATP-citrate synthase; assay: Inhibitory activity was tested against rat ATP-Citrate Lyase (ACL) enzyme
HepG2 [7] = assay: Inhibition of ATP levels in HepG2 cells was measured at 10 uM concentration.; format: functional, Homo sapiens; parameters: scale not given: the % may be the effect or the level left
Outline: (§2)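 Compounds were applied to HepG2 cells as their γ-lactone prodrugs. De novo cholesterol synthesis, fatty acid synthesis and cellular ATP levels were each expressed as % of control. Significance was marked at p < 0.001.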

HepG2 [8] = assay: Inhibition of ATP levels in HepG2 cells was measured at 3 uM concentration.; format: functional, Homo sapiens; parameters: scale not given: the % may be the effect or the level left; outline: as §2
HepG2 [9] = assay: Inhibition of cholesterol synthesis in HepG2 cells was measured at 10 uM concentration.; format: functional, Homo sapiens; parameters: scale not given: the % may be the effect or the level left; outline: as §2
HepG2 [10] = assay: Inhibition of cholesterol synthesis in HepG2 cells was measured at 3 uM concentration.; format: functional, Homo sapiens; parameters: scale not given: the % may be the effect or the level left; outline: as §2
HepG2 [11] = assay: Inhibition of fatty acid synthesis in HepG2 cells was measured at 3 uM concentration.; format: functional, Homo sapiens; parameters: scale not given: the % may be the effect or the level left; outline: as §2
HepG2 [12] = assay: Inhibition of fatty acid synthesis in HepG2 cells was measured at 10 uM concentration.; format: functional, Homo sapiens; parameters: scale not given: the % may be the effect or the level left; outline: as §2

Row | Compound | Ki (ATP-citrate synthase [1]) [nM] | further results
1 | O=C(O)C[C@@](O)(C[C@H](O)CCCCCCc1ccc(Cl)cc1O)C(=O)O |  | inhibition [2]: 24%
2 | O=C(O)C[C@@](O)(CCCCCCCCc1ccc(Cl)cc1Cl)C(=O)O |  | Ki (ATP-citrate synthase [3]): 2900 nM
3 | Cc1cc2cc(Cl)ccc2n1CCCCC[C@@H](O)C[C@](O)(CC(=O)O)C(=O)O | 13000 | 
4 | O=C(O)C[C@@](O)(C[C@H](O)CCCCCCc1ccc(Cl)cc1-c1ccc(Cl)cc1)C(=O)O | 5000 | 
5 | O=C(O)C[C@@](O)(C[C@H](O)CCCCCn1cc(-c2ccccc2)c2cc(Cl)ccc21)C(=O)O | 11000 | 
6 | O=C(O)C[C@@](O)(C[C@H](O)CCCCCn1cc([N+](=O)[O-])c2cc(Cl)ccc21)C(=O)O | 64000 | 
7 | O=C(O)C[C@@](O)(C[C@H](O)CCCCCn1c2c(c3cc(Cl)ccc31)CCCC2)C(=O)O | 2900 | 
8 | O=C(O)C[C@@]1(O)C[C@@H](CCCCCC2c3ccccc3-c3cc(Cl)ccc32)OC1=O (stereo partly drawn) |  | Reduction (Rattus norvegicus [4]): 5%; Reduction (Rattus norvegicus [5]): 16%
9 | O=C(O)C[C@@](O)(C[C@H](O)CCCCCn1ccc2cc(Cl)ccc21)C(=O)O | 3500 | 
10 | O=C(O)C[C@@](O)(C[C@H](O)CCCCCn1ccc2ccc(Cl)cc21)C(=O)O | 41000 | 
11 | O=C(O)C[C@@](O)(C[C@H](O)CCCCn1ccc2cc(Cl)ccc21)C(=O)O | 160000 | 
12 | O=C(O)C[C@](O)(C(=O)O)[C@@H](O)CCCCCCCc1ccc(Cl)cc1Cl | 5700 | 
13 | O=C(O)C[C@@]1(O)C[C@@H](CCCCCCc2ccc(Cl)cc2COc2ccccc2)OC1=O |  | Reduction (Rattus norvegicus [4]): 22%; Reduction (Rattus norvegicus [5]): 34%
14 | O=C(O)C[C@@](O)(C[C@H](O)CCCCCCc1ccc(Cl)cc1-c1ccc(Cl)cc1Cl)C(=O)O | 21000 | 
15 | O=C(O)C[C@@]1(O)C[C@@H](CCCCCn2c3ccccc3c3cc(Cl)ccc32)OC1=O |  | Reduction (Rattus norvegicus [4]): 16%; Reduction (Rattus norvegicus [5]): 33%
16 | O=C(O)C[C@@](O)(C[C@H](O)CCCCCn1cc(Cc2ccccc2)c2cc(Cl)ccc21)C(=O)O | 2900 | 
17 | Cc1cn(CCCCC[C@@H](O)C[C@](O)(CC(=O)O)C(=O)O)c2ccc(Cl)cc12 | 9500 | 
18 | O=C(O)C[C@@](O)(C[C@H](O)CCCCCCn1ccc2cc(Cl)ccc21)C(=O)O | 3200 | 
19 | O=C(O)C[C@@](O)(C[C@H](O)CCCCCCc1ccc(Cl)cc1-n1cccc1)C(=O)O | 3900 | 
20 | O=C(O)C[C@](O)(C(=O)O)[C@@H](O)CCCCCCCCc1ccc(Cl)cc1Cl | 18000 | 
21 | Cc1ccc(C)n1-c1cc(Cl)ccc1CCCCCC[C@@H](O)C[C@](O)(CC(=O)O)C(=O)O |  | inhibition [2]: 67%
22 | COc1ccc(-c2cc(Cl)ccc2CCCCCC[C@@H](O)C[C@](O)(CC(=O)O)C(=O)O)cc1 | 5100 | 
23 | O=C(O)C[C@@]1(O)C[C@@H](CCCCCCc2ccc(Cl)cc2Cl)OC1=O |  | Control (HepG2 [7]): 97%; Control (HepG2 [8]): 97%; Control (HepG2 [9]): 53%; Control (HepG2 [10]): 98%; Control (HepG2 [11]): 114%; Reduction (Rattus norvegicus [4]): 31%; Reduction (Rattus norvegicus [5]): 56%; Control (HepG2 [12]): 74%
24 | O=C(O)C[C@@](O)(C[C@H](O)CCCCCCc1ccc(Cl)cc1-c1ccc(F)cc1)C(=O)O | 2700 | 
25 | O=C(O)C[C@@](O)(CC(=O)CCCCCCc1ccc(Cl)cc1Cl)C(=O)O |  | Ki (ATP-citrate synthase [6]): 1200 nM
26 | COc1cc(Cl)ccc1CCCCCC[C@@H](O)C[C@](O)(CC(=O)O)C(=O)O | 19000 | 

Now from value to molecule, other results behind:

Row | Ki (ATP-citrate synthase [1]) [nM] | Compound | further results
27 | 300 | Cc1cn(-c2cc(Cl)ccc2CCCCCC[C@@H](O)C[C@](O)(CC(=O)O)C(=O)O)cc1C (stereo in doubt; 58) | 
28 | 370 | O=C(O)C[C@@](O)(C[C@H](O)CCCCCn1c(-c2ccccc2)cc2cc(Cl)ccc21)C(=O)O | 
29 | 620 | O=C(O)[C@@H](O)[C@@](O)(C[C@H](O)CCCCCCc1ccc(Cl)cc1Cl)C(=O)O | 
30 | 1800 | O=C(O)C[C@@](O)(C[C@H](O)CCCCCn1ccc2cc(Cl)cc(Cl)c21)C(=O)O | 
31 | 2000 | O=C(O)C[C@@](O)(C[C@@H](O)CCCCCCc1ccc(Cl)cc1Cl)C(=O)O | 
32 | 220 | O=C(O)C[C@@](O)(C[C@H](O)CCCCCC1c2ccccc2-c2cc(Cl)ccc21)C(=O)O (stereo partly drawn) | 
33 | 580 | Cc1cn(-c2cc(Cl)ccc2CCCCCC[C@@H](O)C[C@](O)(CC(=O)O)C(=O)O)cc1C (stereo in doubt; (+)-58) | 
34 | 750 | O=C(O)C[C@@](O)(C[C@H](O)CCCCCCc1ccc(Cl)cc1-c1ccccc1)C(=O)O | 
35 | 710 | O=C(O)C[C@@](O)(C[C@H](O)CCCCCn1c2ccccc2c2cc(Cl)ccc21)C(=O)O | 
36 | 2700 | Cc1ccc(-c2cc(Cl)ccc2CCCCCC[C@@H](O)C[C@](O)(CC(=O)O)C(=O)O)cc1 | 
37 | 340 | Cc1cn(-c2cc(Cl)ccc2CCCCCC[C@@H](O)C[C@](O)(CC(=O)O)C(=O)O)cc1C (stereo in doubt; (-)-58) | 
38 | 770 | O=C(O)C[C@@](O)(C[C@H](O)CCCCCCc1ccc(Cl)cc1Cl)C(=O)O (stereo in doubt; (-)-45) | Ki (ATP-citrate synthase [6]): 700 nM
39 | 550 | O=C(O)[C@H](O)[C@@](O)(C[C@H](O)CCCCCCc1ccc(Cl)cc1Cl)C(=O)O | 
40 | 880 | O=C(O)C[C@@](O)(C[C@H](O)CCCCCCc1ccc(Cl)cc1Cl)C(=O)O (stereo in doubt; (+)-45) | Ki (ATP-citrate synthase [6]): 700 nM
41 | 1100 | O=C(O)C[C@@](O)(C[C@H](O)CCCCCCc1ccc(Cl)cc1OCc1ccccc1)C(=O)O | 
